These results are taken from ChEMBL document CHEMBL1136939, “Fluorinated isatin derivatives. Part 2. New N-substituted 5-pyrrolidinylsulfonyl isatins as potential tools for molecular imaging of caspases in apoptosis” (J Med Chem, 2009).

Each structure is given as a SMILES string.

One assay has as its target T1, Caspase-1 (Homo sapiens, UniProt P29466).
T1 sequence (P29466 whole entry): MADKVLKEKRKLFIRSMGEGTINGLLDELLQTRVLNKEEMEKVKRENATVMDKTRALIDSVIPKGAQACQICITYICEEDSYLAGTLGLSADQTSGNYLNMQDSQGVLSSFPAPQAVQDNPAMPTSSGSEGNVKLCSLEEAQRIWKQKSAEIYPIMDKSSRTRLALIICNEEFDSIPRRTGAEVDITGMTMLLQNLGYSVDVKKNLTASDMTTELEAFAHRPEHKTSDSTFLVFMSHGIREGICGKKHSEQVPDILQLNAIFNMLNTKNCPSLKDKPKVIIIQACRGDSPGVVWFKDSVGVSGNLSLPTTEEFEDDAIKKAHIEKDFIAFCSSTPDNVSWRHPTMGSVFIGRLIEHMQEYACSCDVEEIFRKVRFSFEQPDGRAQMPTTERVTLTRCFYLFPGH
In words: Inhibition of human recombinant caspase 1 assessed as accumulation of cleaved fluorogenic 7-amino-4-methylcoumarin after 10 mins. An outline of the steps:
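Ac-YVAD-AMC substrate, 10 µM final. Enzyme at 0.5 units per assay is preincubated 10 min at 37 °C with compound in DMSO, single doses 5 pM–500 µM final. Substrate is then added and reacts 10 more min. AMC is read at ex 360/em 460 nm. IC50 comes from nonlinear regression, mean ± SD of three assays.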

Another assay addresses T2, Caspase-3 (Homo sapiens, UniProt P42574).
T2 sequence (P42574 whole entry): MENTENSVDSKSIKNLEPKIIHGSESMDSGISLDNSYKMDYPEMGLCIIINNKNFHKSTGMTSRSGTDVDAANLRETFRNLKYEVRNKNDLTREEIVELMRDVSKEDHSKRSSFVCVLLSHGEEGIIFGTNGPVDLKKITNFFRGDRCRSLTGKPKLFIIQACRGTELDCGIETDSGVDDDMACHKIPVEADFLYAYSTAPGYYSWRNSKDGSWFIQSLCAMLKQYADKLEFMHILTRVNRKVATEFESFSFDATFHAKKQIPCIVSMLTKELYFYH
The assay is described as follows: Inhibition of human recombinant caspase 3 assessed as accumulation of cleaved fluorogenic 7-amino-4-methylcoumarin after 10 mins. In a few lines: (§1)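 Ac-DEVD-AMC substrate, 10 µM final. Enzyme at 0.5 units per assay is preincubated 10 min at 37 °C in reaction buffer with compound in DMSO at 5 pM–500 µM final. Substrate reacts a further 10 min. AMC fluorescence is read at 360/460 nm. IC50 by nonlinear regression, mean ± SD of three assays.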

A further assay has as its target T3, Caspase-6 (Homo sapiens, UniProt P55212).
T3 sequence (P55212 whole entry): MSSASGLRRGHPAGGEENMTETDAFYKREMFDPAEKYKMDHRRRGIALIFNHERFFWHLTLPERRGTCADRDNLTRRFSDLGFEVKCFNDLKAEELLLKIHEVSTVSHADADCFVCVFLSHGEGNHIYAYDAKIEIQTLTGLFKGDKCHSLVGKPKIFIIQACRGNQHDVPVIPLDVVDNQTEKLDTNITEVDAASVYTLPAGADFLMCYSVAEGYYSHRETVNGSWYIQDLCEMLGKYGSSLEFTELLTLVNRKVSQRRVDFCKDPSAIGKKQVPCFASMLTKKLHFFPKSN
The assay is described as follows: Inhibition of human recombinant caspase 6 assessed as accumulation of cleaved fluorogenic 7-amino-4-methylcoumarin after 10 mins. In a few lines:
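Substrate Ac-VEID-AMC at 10 µM final, added after the enzyme (0.5 units per assay) has been preincubated 10 min at 37 °C with compound in DMSO at single doses of 5 pM–500 µM. Reaction runs 10 min, then AMC is read at ex 360, em 460 nm. IC50 by nonlinear regression; mean ± SD, n=3.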

Another assay has as its target T4, Caspase-7 (Homo sapiens, UniProt P55210).
T4 sequence (P55210 whole entry): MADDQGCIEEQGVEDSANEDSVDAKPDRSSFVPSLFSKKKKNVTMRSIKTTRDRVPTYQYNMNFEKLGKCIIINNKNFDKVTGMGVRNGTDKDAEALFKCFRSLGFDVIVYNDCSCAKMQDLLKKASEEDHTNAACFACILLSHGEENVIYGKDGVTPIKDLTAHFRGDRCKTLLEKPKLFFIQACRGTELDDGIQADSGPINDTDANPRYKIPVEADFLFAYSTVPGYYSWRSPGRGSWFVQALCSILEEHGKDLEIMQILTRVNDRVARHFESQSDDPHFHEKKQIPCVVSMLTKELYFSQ
The assay is described as follows: Inhibition of human recombinant caspase 7 assessed as accumulation of cleaved fluorogenic 7-amino-4-methylcoumarin after 10 mins. In a few lines:
as §1

Take `COC[C@@H]1CCCN1S(=O)(=O)c1ccc2c(c1)C(=O)C(=O)N2Cc1ccc(OCC2CO2)cc1` (stereo partly drawn): the half-inhibitory concentration (IC50) was more than 500000 nM at Caspase-1, 42 nM at Caspase-3, more than 500000 nM at Caspase-6 and 2.4 nM at Caspase-7.

As to `C=CCCCCCCCCCN1C(=O)C(=O)c2cc(S(=O)(=O)N3CCC[C@H]3COC)ccc21`, the half-maximal inhibitory concentration (IC50) on Caspase-1 is more than 500000 nM; at Caspase-3 it was 74 nM; at Caspase-6 it was more than 500000 nM; at Caspase-7 it was 111 nM.

Turning to `COC[C@@H]1CCCN1S(=O)(=O)c1ccc2c(c1)C(=O)C(=O)N2`, the 50% inhibitory concentration (IC50) on Caspase-1 and at Caspase-6 was more than 500000 nM in each case.

On to `COC[C@@H]1CCCN1S(=O)(=O)c1ccc2c(c1)C(=O)C(=O)N2C[C@H](O)CF`, for which the IC50 is more than 500000 nM at Caspase-1, 19 nM on Caspase-3, more than 500000 nM at Caspase-6 and 349 nM on Caspase-7.

Turning to `C=CCCN1C(=O)C(=O)c2cc(S(=O)(=O)N3CCC[C@H]3COC)ccc21`, the IC50 on Caspase-1 was more than 500000 nM; on Caspase-3 it was 31 nM; at Caspase-6 it was more than 500000 nM; on Caspase-7, 50 nM.

On to `COC[C@@H]1CCCN1S(=O)(=O)c1ccc2c(c1)C(=O)C(=O)N2Cc1ccc(C(F)CO)cc1` (stereo partly drawn), for which the IC50 on Caspase-1 is more than 500000 nM; on Caspase-3 it was 80 nM; at Caspase-6 it was more than 500000 nM; at Caspase-7, 7.6 nM.

Turning to `O=C1Nc2ccc(S(=O)(=O)N3CCC[C@H]3COc3ccccc3)cc2C1=O`, the IC50 at Caspase-1 and on Caspase-6 was more than 500000 nM each time.

With `COC[C@@H]1CCCN1S(=O)(=O)c1ccc2c(c1)C(=O)C(=O)N2Cc1ccc(C2CO2)cc1` (stereo partly drawn), the IC50 is more than 500000 nM at Caspase-1, 6.6 nM at Caspase-3, more than 500000 nM at Caspase-6 and 1.9 nM at Caspase-7.

Take `CN1C(=O)C(=O)c2cc(S(=O)(=O)N3CCC[C@H]3COc3ccccc3)ccc21`: the IC50 was more than 500000 nM at Caspase-1, 2.4 nM at Caspase-3, more than 500000 nM at Caspase-6 and 304 nM at Caspase-7.

As to `COC[C@@H]1CCCN1S(=O)(=O)c1ccc2c(c1)C(=O)C(=O)N2Cc1ccc(C(F)CBr)cc1` (stereo partly drawn), the IC50 on Caspase-1 was more than 500000 nM; on Caspase-3 it was 43 nM; on Caspase-6, more than 500000 nM; on Caspase-7, 16 nM.

On to `COC[C@@H]1CCCN1S(=O)(=O)c1ccc2c(c1)C(=O)C(=O)N2C[C@H](O)CO`, for which the IC50 at Caspase-1 is more than 500000 nM; on Caspase-3, 11 nM; on Caspase-6, more than 500000 nM; on Caspase-7 it was 43 nM.

`C=Cc1ccc(CN2C(=O)C(=O)c3cc(S(=O)(=O)N4CCC[C@H]4COC)ccc32)cc1`: the IC50 on Caspase-1 was more than 500000 nM; on Caspase-3 it was 9.3 nM; at Caspase-6, more than 500000 nM; at Caspase-7 it was 7.2 nM.

For `C=CCN1C(=O)C(=O)c2cc(S(=O)(=O)N3CCC[C@H]3COC)ccc21`, the half-maximal inhibitory concentration (IC50) on Caspase-1 was more than 500000 nM; on Caspase-3, 25 nM; on Caspase-6 it was more than 500000 nM; at Caspase-7 it was 24 nM.

`COC[C@@H]1CCCN1S(=O)(=O)c1ccc2c(c1)C(=O)C(=O)N2CCC1CO1` (stereo partly drawn): the IC50 at Caspase-1 was more than 500000 nM; on Caspase-3 it was 151 nM; at Caspase-6 it was more than 500000 nM; at Caspase-7 it was 68 nM.

In the case of `COC[C@@H]1CCCN1S(=O)(=O)c1ccc2c(c1)C(=O)C(=O)N2CC(F)(F)CBr`, the IC50 on Caspase-3 is 1880 nM; on Caspase-7, 1660 nM.

Take `COC[C@@H]1CCCN1S(=O)(=O)c1ccc2c(c1)C(=O)C(=O)N2CCC(O)CF` (stereo partly drawn): the IC50 at Caspase-1 was more than 500000 nM; at Caspase-3, 3.6 nM; on Caspase-6, more than 500000 nM; on Caspase-7, 99 nM.

On to `COC[C@@H]1CCCN1S(=O)(=O)c1ccc2c(c1)C(=O)C(=O)N2Cc1ccc(OCC(O)CF)cc1` (stereo partly drawn), for which the half-inhibitory concentration (IC50) was more than 500000 nM on Caspase-1, 145 nM on Caspase-3, more than 500000 nM on Caspase-6 and 5 nM on Caspase-7.

Take `COC[C@@H]1CCCN1S(=O)(=O)c1ccc2c(c1)C(=O)C(=O)N2CCC(O)CO` (stereo partly drawn): the half-maximal inhibitory concentration (IC50) at Caspase-1 is more than 500000 nM; at Caspase-3 it was 275 nM; on Caspase-6, more than 500000 nM; at Caspase-7, 61 nM.

With `C=CCOc1ccc(CN2C(=O)C(=O)c3cc(S(=O)(=O)N4CCC[C@H]4COC)ccc32)cc1`, the IC50 on Caspase-1 is more than 500000 nM; on Caspase-3, 10 nM; on Caspase-6, more than 500000 nM; at Caspase-7, 0.6 nM.

Turning to `COC[C@@H]1CCCN1S(=O)(=O)c1ccc2c(c1)C(=O)C(=O)N2C[C@H]1CO1`, the IC50 was 3160 nM at Caspase-1, 17 nM at Caspase-3, more than 500000 nM at Caspase-6 and 9 nM on Caspase-7.

As for `COC[C@@H]1CCCN1S(=O)(=O)c1ccc2c(c1)C(=O)C(=O)N2CCCCCCCCCC1CO1` (stereo partly drawn), the IC50 on Caspase-1 was more than 500000 nM; at Caspase-3 it was 23 nM; at Caspase-6, more than 500000 nM; on Caspase-7 it was 61 nM.

In general, IC50 refers to the concentration needed to halve the response being measured.
